Experimental data published in ChEMBL document CHEMBL1137562, “Synthesis and structure-activity relationships of 16-modified analogs of 2-methoxyestradiol” (Bioorg Med Chem, 2007).

Experiments:
[1] = test system: HUVEC; assay: Antiproliferative activity against human HUVECs after 48 hrs; type: cell-based
How it was run: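 HUVEC kept in EGM, plated at 5000 cells/well and left to attach overnight. Cells were exposed to increasing drug concentrations for 48 h at 37 °C. DNA synthesis was read by colorimetric BrdU ELISA. Each concentration was run in triplicate in at least two independent experiments, reported as mean ±SD.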

[2] = test system: MCF7; assay: Antiproliferative activity against human MCF7 cells after 8 to 10 days relative to 2-methoxyestradiol; type: functional
How it was run: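 Estrogen-dependent MCF-7 cells (passage 60–90) plated at 20–30,000 cells/well and left overnight. Cells were washed and starved 3 days in phenol red-free IMEM with 2% charcoal-dextran-stripped FBS, then treated with increasing concentrations in the same medium, refreshed every 2–3 days. Cells were Coulter-counted after 8 or 10 days. Triplicates in at least two independent experiments; stimulation index relative to 2-methoxyestradiol (1.00).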

[3] = test system: MDA-MB-231; assay: Antiproliferative activity against human MDA-MB-231 cells after 48 hrs; type: functional, cell-based; settings: MDA-MB-231, 48 h
How it was run: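 MDA-MB-231 cells kept in DMEM with 10% FBS, 2 mM L-glutamine and penicillin/streptomycin, plated at 2000 cells/well and left to attach overnight. Cells were exposed to increasing concentrations for 48 h. Proliferation was read as DNA synthesis by colorimetric BrdU ELISA. Triplicates in at least two independent experiments, reported as mean ±SD.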

Row | Structure (SMILES) | IC50 [1] [µM] | Activity [2] | IC50 [3] [µM]
1 | COc1cc2c(cc1O)CC[C@@H]1[C@@H]2CC[C@]2(C)[C@@H](O)[C@@H](C)C[C@@H]12 | 2.26 | 1.62 | 2.4
2 | COc1cc2c(cc1O)CC[C@@H]1[C@@H]2CC[C@]2(C)[C@@H](O)[C@H](CO)C[C@@H]12 | 2.92 | 0.93 | 4.26
3 | COc1cc2c(cc1O)CC[C@@H]1[C@@H]2CC[C@]2(C)[C@@H](O)[C@H](C)C[C@@H]12 | 0.35 | 2.07 | 0.74
4 | CC[C@@H]1C[C@H]2[C@@H]3CCc4cc(O)c(OC)cc4[C@H]3CC[C@]2(C)[C@H]1O | 1.35 | 1.09 | 3.59
5 | CCC[C@H]1C[C@H]2[C@@H]3CCc4cc(O)c(OC)cc4[C@H]3CC[C@]2(C)[C@H]1O | 17.1 | 0.93 | 45.1
6 | CCCC[C@H]1C[C@H]2[C@@H]3CCc4cc(O)c(OC)cc4[C@H]3CC[C@]2(C)[C@H]1O | 8.17 | 0.82 | 37.9
7 | COc1cc2c(cc1O)CC[C@@H]1[C@@H]2CC[C@]2(C)[C@@H](O)[C@H](CN(C)C)C[C@@H]12 | 36.8 | 1.43 | 22.7
8 | COc1cc2c(cc1O)CC[C@@H]1[C@@H]2CC[C@]2(C)[C@@H](O)CC[C@@H]12 [2-METHOXYESTRADIOL] | 0.84 |  | 1
9 | CCC[C@@H]1C[C@H]2[C@@H]3CCc4cc(O)c(OC)cc4[C@H]3CC[C@]2(C)[C@H]1O | 6.55 | 0.83 | 35.1
10 | COc1cc2c(cc1O)CC[C@@H]1[C@@H]2CC[C@]2(C)[C@@H](O)[C@H](CC(C)C)C[C@@H]12 | 7.15 | 0.41 | 38.3
11 | CCCC[C@@H]1C[C@H]2[C@@H]3CCc4cc(O)c(OC)cc4[C@H]3CC[C@]2(C)[C@H]1O | 18.2 | 0.73 | 27.9
12 | COc1cc2c(cc1O)CC[C@@H]1[C@@H]2CC[C@]2(C)[C@@H](O)[C@@H](CO)C[C@@H]12 | 6.36 | 1.14 | 6.09
